{
  "source": "ChEMBL document CHEMBL1629555",
  "about": "“Antimalarial activity of phenylthiazolyl-bearing hydroxamate-based histone deacetylase inhibitors” (Antimicrob Agents Chemother, 2008)",
  "key": {"Plasmodium berghei [1]": {"tested_on": "Plasmodium berghei", "assay": "Antimalarial activity against Plasmodium berghei infected in mouse assessed as parasitemia level at 320 mg/kg/day for 3 days measured on day 3 (reference value: 0.46%)", "format": "functional", "summary_of_the_method": "(§1)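 Mice were infected ip with 10^6 P. berghei-parasitized erythrocytes. The compound was given orally once daily on days 3, 4 and 5 post-infection in hydroxyethylcellulose-Tween 20 vehicle, alone or together with chloroquine, with 5 mice per dose group. Parasitemia (%) was read on days 3 and 6, and cures were counted as animals cured out of 5.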"}, "Plasmodium berghei [2]": {"tested_on": "Plasmodium berghei", "assay": "Antimalarial activity against Plasmodium berghei infected in mouse assessed as parasitemia level at split dose of 320 mg/kg/day, po for 3 days measured on day 6 relative to control", "format": "functional", "summary_of_the_method": "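Blood-stage P. berghei model: mice inoculated ip with 10^6 parasitized erythrocytes. Oral treatment for 3 days, with the daily dose split, in hydroxyethylcellulose-Tween 20 vehicle. Day-6 parasitemia expressed as a fraction of control parasitemia.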"}, "Plasmodium berghei [3]": {"tested_on": "Plasmodium berghei", "assay": "Antimalarial activity against Plasmodium berghei infected in mouse assessed as effect on cure rate at 12.8 mg/kg/day for 3 days measured on day 6 in presence of 16 mg/kg/day chloroquine", "format": "functional, organism-based", "summary_of_the_method": "as §1"}, "Plasmodium berghei [4]": {"tested_on": "Plasmodium berghei", "assay": "Antimalarial activity against Plasmodium berghei infected in mouse assessed as parasitemia level at 52 mg/kg/day for 3 days measured on day 6 in presence of 64 mg/kg/day chloroquine", "format": "functional", "summary_of_the_method": "as §1"}},
  "note": "Active and inactive are the calls of the source. The calls are words filed in the database; no cut-off is given here.",
  "data": [
    {"smiles": "Nc1cccc(-c2csc(NC(=O)CCCCCCC(=O)NO)n2)c1", "values": [
      {"measurement": "Activity", "setting": "Plasmodium berghei [1]", "result": 0.52, "unit": "%"},
      {"measurement": "fold change (FC)", "setting": "Plasmodium berghei [2]", "result": 0.004},
      {"measurement": "Activity", "setting": "Plasmodium berghei [3]", "result": "inactive"},
      {"measurement": "Activity", "setting": "Plasmodium berghei [4]", "result": 0, "unit": "%"}
    ]}
  ]
}
